Reference: ChEMBL document CHEMBL1138124, “Novel sulfonanilide analogues suppress aromatase expression and activity in breast cancer cells independent of COX-2 inhibition” (J Med Chem, 2006)
Activity calls are given as the source filed them. The rule behind the calls is not given here.

What was measured:
MDA-MB-231 = experiment: Reduction in PGE2 levels in MDA-MB-231 cell; type: functional, cell-based; conditions: Homo sapiens
Summary of the method: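 MDA-MB-231 cells in phenol red-free MEM with 10% FBS were plated at 15 × 10^4 per dish, adhered overnight, then serum-starved 24 h. They were then treated 24 h at 37 °C with 25 µM agent or DMSO. PGE2 in the medium was measured by ELISA and normalized to total protein from NaOH extracts; mean ± SEM, n = 6.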

Aromatase = target: T1, Aromatase (Homo sapiens, UniProt P11511); experiment: Inhibition of aromatase activity in human placental microsomes at 5 uM; set-up: species or system Placenta
T1 sequence (P11511 whole entry): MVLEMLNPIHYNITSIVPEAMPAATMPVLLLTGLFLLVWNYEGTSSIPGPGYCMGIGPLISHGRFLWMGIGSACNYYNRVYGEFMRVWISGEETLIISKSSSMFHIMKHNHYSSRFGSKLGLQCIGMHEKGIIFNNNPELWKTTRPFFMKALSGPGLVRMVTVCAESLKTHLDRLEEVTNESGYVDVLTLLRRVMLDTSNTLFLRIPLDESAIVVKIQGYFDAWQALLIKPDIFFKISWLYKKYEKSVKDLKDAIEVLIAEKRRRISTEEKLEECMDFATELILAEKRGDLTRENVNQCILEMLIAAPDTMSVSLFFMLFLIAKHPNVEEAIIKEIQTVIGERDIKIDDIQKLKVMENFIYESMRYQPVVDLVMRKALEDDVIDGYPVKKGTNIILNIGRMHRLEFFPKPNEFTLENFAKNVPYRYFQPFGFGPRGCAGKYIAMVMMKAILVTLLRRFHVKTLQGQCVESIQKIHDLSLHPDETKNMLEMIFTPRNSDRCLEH
Summary of the method: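 Human term placental microsomes (50 µg protein) incubated with 100 nM [1β-3H]androst-4-ene-3,17-dione for 15 min at 37 °C, compound at 5 µM. Quenched with chloroform; released 3H2O counted. Triplicates, with background taken from boiled microsomes. 50 µM aminoglutethimide served as positive control. Normalized to vehicle; three independent determinations.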

SK-BR-3 = experiment: Reduction in CYP19 mRNA expression in SKBr3 cells after 24h exposure to 25uM relative to control; type: functional, cell-based; conditions: Homo sapiens
Summary of the method: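 SK-BR-3 cells were exposed 24 h to 25 µM agent or vehicle and total RNA isolated. DNase-treated RNA (2 µg) was reverse transcribed with random hexamers. CYP19 transcripts were quantified by real-time PCR (50 cycles, 95 °C 15 s / 60 °C 1 min), with 18S rRNA as housekeeping reference, relative to vehicle control.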

Row | Structure (SMILES) | Activity (MDA-MB-231) | Inhibition (Aromatase) | Activity (SK-BR-3)
1 | CCC(CC)Oc1cc([N+](=O)[O-])ccc1NS(C)(=O)=O | Active | Not Active | Active
2 | COc1cc([N+](=O)[O-])ccc1NS(C)(=O)=O |  | Not Active | 
3 | CN(c1ccc([N+](=O)[O-])cc1OCC1CCCCC1)S(C)(=O)=O | inactive | Not Active | 
4 | CCCOc1cc([N+](=O)[O-])ccc1NS(C)(=O)=O |  | Not Active | 
5 | CN(c1ccc([N+](=O)[O-])cc1OC1CCCC1)S(C)(=O)=O | inactive | Not Active | 
6 | CC(C)Oc1cc([N+](=O)[O-])ccc1NS(C)(=O)=O |  | Not Active | 
7 | CCCCCCCCCOc1cc([N+](=O)[O-])ccc1N(C)S(C)(=O)=O |  | Not Active | 
8 | CCC(CC)Oc1cc([N+](=O)[O-])ccc1N(C)S(C)(=O)=O | inactive | Not Active | Active
9 | CC(C)Oc1cc([N+](=O)[O-])ccc1N(C)S(C)(=O)=O |  | Not Active | 
10 | CCCCCCOc1cc([N+](=O)[O-])ccc1N(C)S(C)(=O)=O |  | Not Active | 
11 | CS(=O)(=O)Nc1ccc([N+](=O)[O-])cc1OCC1CCCCC1 |  | Not Active | 
12 | CS(=O)(=O)Nc1ccc([N+](=O)[O-])cc1OC1CCCC1 | Active | Not Active | 
13 | CCCCCCOc1cc([N+](=O)[O-])ccc1NS(C)(=O)=O |  | Not Active | 
14 | CCCOc1cc([N+](=O)[O-])ccc1N(C)S(C)(=O)=O |  | Not Active | 
15 | CS(=O)(=O)Nc1ccc([N+](=O)[O-])cc1OC1CCCCC1 [NS-398] | Active | Not Active | Active
16 | CCCCCCCCCOc1cc([N+](=O)[O-])ccc1NS(C)(=O)=O |  | Not Active | 
17 | CN(c1ccc([N+](=O)[O-])cc1OC1CCCCC1)S(C)(=O)=O | inactive | Not Active | Active
18 | COc1cc([N+](=O)[O-])ccc1N(C)S(C)(=O)=O |  | Not Active | 
